The IC50 is the concentration needed to halve the response being measured.

Experiment [1] deals with Glycogen synthase kinase-3 (Homo sapiens, UniProt P49840+P49841). Description: Inhibition of GSK3alpha/beta in presence of 15 uM ATP. The class given is protein assay. The procedure, abridged: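 Assayed against GSK-3α/β using GS-1 peptide as substrate, final ATP 15 μM; conditions otherwise follow earlier published method.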
For experiment [2], the target named is Cyclin-dependent kinase 1/cyclin B (Homo sapiens, UniProt P06493). Description: Inhibition of CDK1/cyclinB in presence of 15 uM ATP. The class given is protein-complex assay.
In experiment [3] the target is Cyclin-dependent kinase 5/CDK5 activator 1 (Homo sapiens, UniProt Q00535). Nature of the experiment: Inhibition of CDK5/p25 in presence of 15 uM ATP. The class given is protein-complex assay. An outline of the steps:
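Kinase activity assayed with histone H1 as protein substrate and ATP at 15 μM final; procedure otherwise as previously described.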

Sequence of Cyclin-dependent kinase 5/CDK5 activator 1 (Q00535 whole entry): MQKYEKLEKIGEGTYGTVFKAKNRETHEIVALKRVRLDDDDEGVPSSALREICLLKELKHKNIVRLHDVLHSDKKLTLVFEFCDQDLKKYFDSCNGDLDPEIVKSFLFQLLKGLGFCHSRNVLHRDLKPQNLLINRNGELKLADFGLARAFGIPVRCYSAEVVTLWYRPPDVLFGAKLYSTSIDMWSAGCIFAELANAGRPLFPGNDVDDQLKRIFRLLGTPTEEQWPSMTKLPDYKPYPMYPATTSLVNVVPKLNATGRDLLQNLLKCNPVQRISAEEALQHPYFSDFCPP
Sequence of Cyclin-dependent kinase 5/CDK5 activator 1 (Q15078 whole entry, further chain): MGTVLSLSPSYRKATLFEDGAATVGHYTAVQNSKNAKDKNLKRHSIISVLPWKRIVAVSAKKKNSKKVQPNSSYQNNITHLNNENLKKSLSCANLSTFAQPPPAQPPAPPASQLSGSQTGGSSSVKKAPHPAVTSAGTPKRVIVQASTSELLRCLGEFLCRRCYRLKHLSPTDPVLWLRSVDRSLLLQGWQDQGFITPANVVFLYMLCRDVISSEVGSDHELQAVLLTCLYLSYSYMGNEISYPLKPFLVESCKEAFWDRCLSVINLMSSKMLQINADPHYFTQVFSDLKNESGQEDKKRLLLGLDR

Regarding `CC(C)Cn1cnc2ccc3nc(C4=NCCN4)sc3c2c1=O`, the IC50 is 4.6 µM in experiment [1], 85 µM in experiment [2] and above 100 µM in experiment [3].

With `CCn1cnc2ccc3nc(C4=NCCN4)sc3c2c1=O`, the IC50 was 4.2 µM in experiment [1], above 100 µM in experiment [2] and above 100 µM in experiment [3].

For the molecule `CC(C)CCn1cnc2ccc3nc(C4=NCCN4)sc3c2c1=O`, the 50% inhibitory concentration (IC50) in experiment [1], in experiment [2] and in experiment [3] was above 10 µM in each case.

Turning to `O=c1c2c(ccc3nc(C4=NCCN4)sc32)ncn1Cc1ccccc1`, the IC50 in experiment [1] and in experiment [3] was above 10 µM in each case.

Take `CC(C)n1cnc2ccc3nc(C4=NCCN4)sc3c2c1=O`: the IC50 in experiment [1] was 1.6 µM; in experiment [2], above 100 µM; in experiment [3], above 100 µM.

Regarding `CC(C)NC(=N)c1nc2ccc3ncn(C(C)C)c(=O)c3c2s1`, the IC50 in experiment [1] was found to be 9.4 µM.

On to `CCCn1cnc2ccc3nc(C4=NCCN4)sc3c2c1=O`, for which the values for the IC50 in experiment [1], in experiment [2] and in experiment [3] were 1.6 µM, above 100 µM and above 100 µM, respectively.

Take `COc1ccc(Cn2cnc3ccc4nc(C5=NCCN5)sc4c3c2=O)cc1`: the half-maximal inhibitory concentration (IC50) in experiment [1] and in experiment [2] was above 10 µM in each case.

For `CCn1cnc2ccc3nc(C(=N)NCCN(C)C)sc3c2c1=O`, the IC50 in experiment [1] was determined as 1.3 µM.

In the case of `CCn1cnc2ccc3nc(C(=N)NC(C)C)sc3c2c1=O`, the IC50 in experiment [1] was determined as 7.2 µM.

Consider `CC(C)n1cnc2ccc3nc(C(=N)NCCN(C)C)sc3c2c1=O`, for which the figures for the IC50 in experiment [1], in experiment [2] and in experiment [3] were 0.56 µM, 10 µM and 4 µM, respectively.

For the origin of these results see ChEMBL document CHEMBL1138085, “Thiazolo[5,4-f]quinazolin-9-ones, inhibitors of glycogen synthase kinase-3” (Bioorg Med Chem Lett, 2006).
